According to ChEMBL document CHEMBL3758146, “Synthesis and biological evaluation of quinazolin-4(3H)-one derivatives bearing dithiocarbamate side chain at C2-position as potential antitumor agents” (Eur J Med Chem, 2016):
Activity calls are given as the source filed them. The calls are words filed in the database; no cut-off is given here.

What was measured:
[1] = tested on: A549; assay: Antiproliferative activity against human A549 cells after 72 hrs by MTS assay; assay type: functional, cell-based; conditions: A549, 72 h
Outline: (§1)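 MTS (CellTiter 96 AQueous One) read-out after 72 h exposure; compounds first screened at 50 µM, with ≥50% inhibition versus vehicle-treated cells counted as active. Actives were then tested at various concentrations to give IC50 (concentration causing 50% proliferation inhibition). Triplicate wells, three independent experiments, mean ± SD. 5-FU as positive control.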

[2] = tested on: MCF7; assay: Antiproliferative activity against human MCF7 cells after 72 hrs by MTS assay; assay type: functional, cell-based; conditions: MCF7, 72 h; outline: as §1
[3] = tested on: HeLa; assay: Antiproliferative activity against human HeLa cells after 72 hrs by MTS assay; assay type: functional, cell-based; outline: as §1
[4] = tested on: HT-29; assay: Antiproliferative activity against human HT-29 cells after 72 hrs by MTS assay; assay type: functional, cell-based; conditions: HT-29, 72 h; outline: as §1
[5] = Antiproliferative activity against human HCT116 cells after 72 hrs by MTS assay; assay type: functional, cell-based; conditions: HCT-116, 72 h; outline: as §1
[6] = tested on: HT-29; assay: Induction of spindle assembly checkpoint in human HT-29 cells assessed as mitotic index after 2 hrs by immunostaining assay (reference value: 2.47 +/- 0.71); assay type: functional
[7] = tested on: HT-29; assay: Induction of spindle assembly checkpoint in human HT-29 cells assessed as mitotic index after 4 hrs by immunostaining assay (reference value: 3.13 +/- 1.01); assay type: functional
[8] = tested on: HT-29; assay: Induction of spindle assembly checkpoint in human HT-29 cells assessed as mitotic index after 8 hrs by immunostaining assay (reference value: 2.81 +/- 0.82); assay type: functional
[9] = tested on: HT-29; assay: Induction of spindle assembly checkpoint in human HT-29 cells assessed as mitotic index after 16 hrs by immunostaining assay (reference value: 2.87 +/- 0.82); assay type: functional
[10] = tested on: HT-29; assay: Cell cycle arrest in human HT-29 cells assessed as accumulation at G0/G1 phase at 0.18 uM after 24 hrs by propidium iodide staining based FACS analysis (reference value: 50.25 +/- 1.19%); assay type: functional
[11] = tested on: HT-29; assay: Cell cycle arrest in human HT-29 cells assessed as accumulation at S phase at 0.18 uM after 24 hrs by propidium iodide staining based FACS analysis (reference value: 33.05 +/- 2.22%); assay type: functional
[12] = tested on: HT-29; assay: Cell cycle arrest in human HT-29 cells assessed as accumulation at G2/M phase at 0.18 uM after 24 hrs by propidium iodide staining based FACS analysis (reference value: 16.7 +/- 1.55%); assay type: functional
[13] = tested on: HT-29; assay: Upregulation of phosphorylated BubR1 level in human HT-29 cells after 16 hrs by immuno-blot analysis; assay type: functional, cell-based
[14] = tested on: HT-29; assay: Cell cycle arrest in human HT-29 cells assessed as accumulation at G0/G1 phase at IC50 after 24 hrs by propidium iodide staining based FACS analysis (reference value: 50.25 +/- 1.19%); assay type: functional
[15] = tested on: HT-29; assay: Cell cycle arrest in human HT-29 cells assessed as accumulation at S phase at IC50 after 24 hrs by propidium iodide staining based FACS analysis (reference value: 33.05 +/- 2.22%); assay type: functional
[16] = tested on: HT-29; assay: Cell cycle arrest in human HT-29 cells assessed as accumulation at G2/M phase at IC50 after 24 hrs by propidium iodide staining based FACS analysis (reference value: 16.7 +/- 1.55%); assay type: functional
[17] = tested on: HT-29; assay: Induction of DNA damage in human HT-29 cells assessed as gamma-H2AX foci formation after 1 to 2 hrs by DAPI staining based indirect immunofluorescence assay; assay type: functional, cell-based
Outline: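 HT29 cells treated 1 or 2 h alongside CPT (2 µM) and DMSO diluent, fixed, immunostained with mouse monoclonal anti-γ-H2AX (clone JBW301, 1:1500) and counterstained with DAPI for DNA; γ-H2AX foci scored by indirect immunofluorescence.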

[18] = biological target: T1, Tubulin (Sus scrofa) (UniProt P02554+P02550); assay: Induction of porcine neuronal tubulin polymerization at 10 uM after 60 mins by spectrometric analysis; assay type: protein assay
Outline: (§2)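 Cell-free tubulin polymerization run by a commercial kit protocol; assembly followed as rise in absorbance at 340 nm over 60 min at 37 °C, with Taxol as reference.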

[19] = biological target: T1, Tubulin (Sus scrofa); assay: Induction of porcine neuronal tubulin polymerization at 15 uM after 60 mins by spectrometric analysis; assay type: protein assay; outline: as §2
[20] = tested on: HT-29; assay: Induction of DNA damage in human HT-29 cells assessed as increase in gamma-H2AX protein level after 1 to 2 hrs by Western blot analysis; assay type: functional, cell-based
Outline: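 Total lysates of HT29 cells treated 1 or 2 h, with CPT (2 µM) and DMSO diluent as comparators, immunoblotted for γ-H2AX (15 kDa), with β-actin (42 kDa) as loading control probed on a separate section of the same membrane.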

[21] = tested on: CA46; assay: Cytotoxicity against human CA46 cells assessed as growth inhibition after 24 hrs by coulter counter analysis; assay type: functional, cell-based; conditions: CA46, 24 h
[22] = tested on: MCF7; assay: Cytotoxicity against human MCF7 cells assessed as growth inhibition after 48 hrs by sulforhodamine B assay; assay type: functional, cell-based; conditions: MCF7, 48 h
[23] = tested on: HT-29; assay: Induction of DNA damage in human HT-29 cells assessed as gamma-H2AX foci formation at 2 uM after 1 to 2 hrs by DAPI staining based indirect immunofluorescence assay; assay type: functional, cell-based
Outline: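 HT29 cells exposed 1 or 2 h, DMSO as diluent control. After fixation, cells immunostained with mouse monoclonal anti-γ-H2AX (clone JBW301, 1:1500) and DNA counterstained with DAPI. γ-H2AX foci scored by indirect immunofluorescence.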

[24] = tested on: HT-29; assay: Induction of DNA damage in human HT-29 cells assessed as increase in gamma-H2AX protein level at 2 uM after 1 to 2 hrs by Western blot analysis; assay type: functional, cell-based
Outline: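 HT29 cells treated 1 or 2 h, DMSO as diluent control. Total lysates immunoblotted for γ-H2AX (15 kDa), with β-actin (42 kDa) as loading reference; both probed on separate sections of one membrane.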

T1 sequence (P02550 whole entry, looked up): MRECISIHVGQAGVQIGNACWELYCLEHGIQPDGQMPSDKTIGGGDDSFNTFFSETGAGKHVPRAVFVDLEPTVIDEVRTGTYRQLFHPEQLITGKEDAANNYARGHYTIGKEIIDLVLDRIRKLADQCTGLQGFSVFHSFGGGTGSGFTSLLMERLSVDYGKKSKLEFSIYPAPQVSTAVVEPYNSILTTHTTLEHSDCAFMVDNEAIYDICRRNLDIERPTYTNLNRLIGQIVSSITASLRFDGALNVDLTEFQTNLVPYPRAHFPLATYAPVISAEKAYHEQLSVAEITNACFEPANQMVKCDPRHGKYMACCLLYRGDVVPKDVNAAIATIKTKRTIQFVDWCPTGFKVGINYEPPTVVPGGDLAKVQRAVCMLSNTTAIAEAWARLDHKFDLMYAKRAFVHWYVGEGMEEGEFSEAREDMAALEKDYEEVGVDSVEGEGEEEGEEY
T1 sequence (P02554 whole entry, looked up): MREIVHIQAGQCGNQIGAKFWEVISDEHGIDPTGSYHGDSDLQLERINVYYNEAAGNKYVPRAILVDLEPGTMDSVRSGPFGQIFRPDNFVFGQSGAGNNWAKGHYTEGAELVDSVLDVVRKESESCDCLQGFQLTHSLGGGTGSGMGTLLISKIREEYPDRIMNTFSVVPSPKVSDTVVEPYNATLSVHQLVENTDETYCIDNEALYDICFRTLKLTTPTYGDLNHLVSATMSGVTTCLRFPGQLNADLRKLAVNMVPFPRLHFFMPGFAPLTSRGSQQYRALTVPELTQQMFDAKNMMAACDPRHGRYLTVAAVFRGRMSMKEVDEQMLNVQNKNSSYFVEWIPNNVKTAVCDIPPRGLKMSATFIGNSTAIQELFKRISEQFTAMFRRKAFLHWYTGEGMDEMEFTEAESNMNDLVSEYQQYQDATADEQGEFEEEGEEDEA

SMILES	IC50 [1]	IC50 [2]	IC50 [3]	IC50 [4]	IC50 [5]	also measured
O=c1[nH]c(CSC(=S)NCc2ccccc2)nc2ccccc12	23.7 µM	31.3 µM	10.7 µM	14.5 µM	18.1 µM	–
COC(=O)Nc1nc2cc(C(=O)c3cccs3)ccc2[nH]1 [NOCODAZOLE]	–	–	–	–	–	Activity_index [6]: 5.22; Activity_index [7]: 11.4; Activity_index [8]: 25.61; Activity_index [9]: 64.81
O=c1[nH]c(CSC(=S)NCc2ccc(F)cc2F)nc2ccccc12	30.6 µM	20.4 µM	20.1 µM	15.7 µM	22.3 µM	–
O=c1[nH]c(CSC(=S)NCc2cccnc2)nc2ccccc12	14.8 µM	20.2 µM	11 µM	14.2 µM	11.2 µM	–
CC(=O)O[C@H]1C(=O)[C@@]2(C)[C@H]([C@H](OC(=O)c3ccccc3)[C@]3(O)C[C@H](OC(=O)[C@H](O)[C@@H](NC(=O)c4ccccc4)c4ccccc4)C(C)=C1C3(C)C)[C@]1(OC(C)=O)CO[C@@H]1C[C@@H]2O [PACLITAXEL]	–	–	–	–	–	Activity [10]: 1.7%; Activity [11]: 17.6%; Activity [12]: 80.71%; Activity [13]: Active
COc1ccc(CNC(=S)SCc2nc3ccccc3c(=O)[nH]2)c(OC)c1	10.5 µM	13.5 µM	16 µM	10.1 µM	25.5 µM	–
O=c1[nH]c(CSC(=S)NCc2ccc3c(c2)OCO3)nc2ccccc12	44.6 µM	21.7 µM	20.3 µM	19.3 µM	34.2 µM	–
O=c1[nH]c(CSC(=S)NCc2ccc(Cl)cc2)nc2ccccc12	> 50 µM	> 50 µM	> 50 µM	> 50 µM	> 50 µM	–
O=c1[nH]c(CSC(=S)NCc2cccs2)nc2ccccc12	25.7 µM	23.9 µM	26.1 µM	16.1 µM	16.1 µM	–
O=c1[nH]cc(F)c(=O)[nH]1 [FLUOROURACIL]	–	–	–	–	–	Activity [14]: 5.42%; Activity [15]: 91.11%; Activity [16]: 3.48%; Activity_index [6]: 2.28; Activity_index [7]: 2.09; Activity_index [8]: 0.29; Activity_index [9]: 0.23
O=c1[nH]c(CSC(=S)NCc2ccco2)nc2ccccc12	42.6 µM	> 50 µM	31.2 µM	33.7 µM	24.6 µM	–
COc1ccccc1CNC(=S)SCc1nc2ccccc2c(=O)[nH]1	12 µM	14.8 µM	16.5 µM	12.3 µM	30.6 µM	–
COc1ccc(CNC(=S)SCc2nc3ccccc3c(=O)[nH]2)cc1	7.27 µM	10.9 µM	12.2 µM	5.53 µM	22.7 µM	Activity [14]: 16.45%; Activity [15]: 28.25%; Activity [16]: 55.31%; Activity [17]: inactive; Activity_index [6]: 4.66; Activity_index [7]: 7.75; Activity_index [8]: 10.15; Activity_index [9]: 37.85; Activity [18]: inactive; Activity [19]: Active; Activity [20]: inactive; Activity [13]: Active
O=c1[nH]c(CSC(=S)NCc2ccc(F)cc2)nc2ccccc12	10.7 µM	17.4 µM	21.2 µM	18.6 µM	20.1 µM	–
O=c1[nH]c(CSC(=S)NCc2ccccc2F)nc2ccccc12	21.2 µM	20.5 µM	13.2 µM	16.4 µM	20.3 µM	–
O=c1[nH]c(CSC(=S)NCc2ccc(Cl)cc2Cl)nc2ccccc12	12.8 µM	> 50 µM	29 µM	11.4 µM	29.7 µM	–
COc1cc(CNC(=S)SCc2nc3ccccc3c(=O)[nH]2)cc(OC)c1OC	10.4 µM	8.97 µM	22.9 µM	7.16 µM	17.3 µM	–
O=c1c2cc(Cl)ccc2nc(/C=C/c2ccccc2)n1-c1ncccn1	–	–	–	–	–	IC50 [21]: 1 µM; IC50 [22]: 0.34 µM
O=c1[nH]c(CSC(=S)NCc2ccncc2)nc2ccccc12	6.13 µM	16.1 µM	12.5 µM	16 µM	6.67 µM	–
Cc1ccc(CNC(=S)SCc2nc3ccccc3c(=O)[nH]2)cc1	32.6 µM	21.4 µM	20.7 µM	16.3 µM	23.2 µM	–
O=c1[nH]c(CSC(=S)NCc2ccc(Br)cc2)nc2ccccc12	18.2 µM	39.2 µM	22.9 µM	32.3 µM	45.3 µM	–
O=c1[nH]c(CSC(=S)NCc2ccccn2)nc2ccccc12	> 50 µM	> 50 µM	> 50 µM	> 50 µM	> 50 µM	–
CC[C@@]1(O)C(=O)OCc2c1cc1n(c2=O)Cc2cc3ccccc3nc2-1 [CAMPTOTHECIN]	–	–	–	–	–	Activity_index [6]: 1.55; Activity_index [7]: 1.11; Activity_index [8]: 0.33; Activity [23]: Active; Activity [24]: Active
O=c1[nH]c(CSC(=S)NCc2ccc([N+](=O)[O-])cc2)nc2ccccc12	11.4 µM	19.3 µM	28.4 µM	17.2 µM	16.4 µM	–
O=c1[nH]c(CSC(=S)NCc2ccc(C(F)(F)F)nc2)nc2ccccc12	12.9 µM	19.2 µM	28.4 µM	16.5 µM	16.7 µM	–
